# Experimental data collected from several papers.
# Compare with care: the assays were run in different laboratories.
# P2RX7: P2X purinoceptor 7 (P2RX7, Homo sapiens, UniProt Q99572)
# 4-aminobutyrate aminotransferase, mitochondrial: 4-aminobutyrate aminotransferase, mitochondrial (Homo sapiens, UniProt P80404)
# DCAF1: DDB1- and CUL4-associated factor 1 (DCAF1, Homo sapiens, UniProt Q9Y4B6)
SMILES,target,assay,setting,measurement,value
CNc1ncc2c(/C=C/C(=O)N3CCC(OC)CC3)nn(Cc3cccc(C(F)(F)F)c3)c2n1,"Mitogen-activated protein kinase kinase kinase 11 (MAP3K11, Homo sapiens, UniProt Q16584)","enzyme activity, inhibitor, radiometric",1 µM,remaining activity,97%
O=C(c1ccc(I)cc1)N1CCC(n2cncc2-c2ccc(OS(=O)(=O)c3cccc4cnccc34)cc2)CC1,P2RX7,"ligand displacement, radioligand","1 µM, cell membranes",inhibition,> 70%
C=CC(=O)N1CCC(COCC(=O)N2CCN(c3nc(-c4cnc(N)nc4C(F)F)nc(N4CCOC[C@@H]4C)n3)CC2)CC1,"Ribosomal protein S6 kinase alpha-4, N-terminal kinase domain (RPS6KA4, Homo sapiens, UniProt O75676)","binding, competition with immobilised ligand",1 µM,remaining binding,93%
Cc1cc([C@@H](C)Nc2ccccc2C(=O)O)c2nc(N3CCC(F)(F)CC3)c(C#N)c(=O)n2c1,"Hepatocyte growth factor receptor (MET, Homo sapiens, UniProt P08581)","binding, competition with immobilised ligand",1 µM,remaining binding,100%
Cc1cc(NC(=O)c2cccc(NC(=O)/C=C/CN(C)C)c2)ccc1Nc1nccc(-c2cccnc2)n1,"Interleukin-1 receptor-associated kinase 1 (IRAK1, Homo sapiens, UniProt P51617)","binding, competition with immobilised ligand",1 µM,remaining binding,11%
COc1ccccc1C(=O)/C=C/c1cn(Cc2cn(-c3ccnc4cc(Cl)ccc34)nn2)c2ccccc12,"Calcium-dependent protein kinase 1 (CDPK1, Plasmodium falciparum, UniProt P62344)","enzyme activity, inhibitor, ADP detection",5 µM,inhibition,88.3%
N[C@H]1C=C(C(=O)O)CC(F)(F)C1,"4-aminobutyrate aminotransferase, mitochondrial","enzyme activity, inhibitor",,kinact/KI,2.83 M⁻¹ s⁻¹
COc1cc(-c2cncc3c2CN(C)Cc2cc(N4CCNCC4)ccc2-3)cc(OC)c1OC,"Hepatocyte growth factor receptor (MET, Homo sapiens, UniProt P08581, Y1230H)","enzyme activity, inhibitor",1 µM,remaining activity,86%
N[C@H]1CC(C(=O)O)=CC(F)(F)C1,"4-aminobutyrate aminotransferase, mitochondrial","enzyme activity, inhibitor",,kinact/KI,2 M⁻¹ s⁻¹
C[C@@H]1CN(c2ccc(-c3cc(C(=O)NCCOCCOCCOCCOCCOCCOCCNC(=O)/C=C/c4[nH]cc(C(=O)N[C@@H](CC(N)=O)c5ccc(F)c(Cl)c5)c4-c4ccc(Cl)cc4F)ccc3F)cc2NC(=O)c2ccc(F)cc2C(F)(F)F)C[C@H](C)N1C,DCAF1,"thermal stability, DSF",5.5 µM,ΔTm,5.3 °C
O=C(c1ccc(Br)cc1)N1CCC(n2cncc2-c2ccc(OS(=O)(=O)c3cccc4cnccc34)cc2)CC1,P2RX7,"ligand displacement, radioligand","1 µM, cell membranes",inhibition,> 70%
C[C@@H]1CN(c2ccc(-c3cc(C(=O)NCCOCCOCCOCCOCCNC(=O)Cn4cc(-c5[nH]cc(C(=O)N[C@@H](CC(N)=O)c6ccc(F)c(Cl)c6)c5-c5ccc(Cl)cc5F)cn4)ccc3F)cc2NC(=O)c2c[nH]c(=O)cc2C(F)(F)F)C[C@H](C)N1C,DCAF1,"thermal stability, DSF",5.5 µM,ΔTm,8 °C
Cc1nn(CCc2ccccc2)c2ncc(C(=O)NCc3cccnc3)c(Cl)c12,"Prolyl endopeptidase (PREP, Homo sapiens, UniProt P48147)","enzyme activity, inhibitor, fluorescence",,kinact,0.000233 s⁻¹
